Reference: ChEMBL document CHEMBL1123400, “Synthesis and biological activity of certain nucleoside and nucleotide derivatives of pyrazofurin” (1986)

What was measured:
P388 [1] = assay: In vitro inhibitory effect on growth of P388 leukemia cells; assay type: functional; conditions: Mus musculus, read-out: ID50 (the source's name)
How it was run: (§1)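 Suspension cells in RPMI-1640 with 10% FBS and 20 mM Hepes were seeded at 1 × 10^5 cells/mL. Filter-sterilized compound was added in duplicate at log concentrations 1 × 10^-10 to 1 × 10^-4 M. After 48 h at 37 °C, cells were Coulter-counted. ID50 is 50% growth inhibition versus untreated controls, averaged over two to three determinations.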

L1210 [2] = assay: In vitro inhibitory effect on growth of L1210 leukemia cells; assay type: functional; conditions: Mus musculus, read-out: ID50 (the source's name); how it was run: as §1
Vaccinia virus = assay: In vitro antiviral activity against vaccinia virus in Vero cells.; assay type: functional; conditions: Orthopoxvirus vaccinia, read-out: ED50 (the source's name)
Human respirovirus 3 = assay: In vitro antiviral activity against parainfluenza type 3 virus in Vero cells.; assay type: functional; conditions: Human respirovirus 3, Vero; read-out: ED50 (the source's name)
How it was run: (§2)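 Confluent Vero monolayers (4 × 10^4 cells/well, grown 24 h at 37 °C in EMEM with 10% newborn bovine serum) were infected with virus: HSV-2 at 100, measles at 100, para-3 at 60 TCID50/well. After 30 min adsorption at 37 °C, compound was added in seven 0.5-log steps, final 5 × 10^-6 to 5 × 10^-3 M (active ones 5 × 10^-7 to 5 × 10^-4 M), duplicate wells.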

B16 = assay: In vitro inhibitory effect on growth of B16 melanoma cells; assay type: functional; conditions: Mus musculus, read-out: ID50 (the source's name)
How it was run: (§3)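 Monolayers were seeded at 2.5 × 10^4 cells/well and grown 24 h at 37 °C, 5% CO2. Lewis lung cells were kept in RPMI-1640 with 5% fetal calf serum; B16 cells in MEM with 10% FCS, nonessential amino acids, 1 mM pyruvate and vitamins. Medium was replaced with compound at log concentrations 1 × 10^-10 to 1 × 10^-4 M. After 72 h, cells were PBS-washed, trypsinized and Coulter-counted. ID50 is 50% growth inhibition versus controls, averaged over two to three determinations.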

Measles morbillivirus = assay: In vitro antiviral activity against measles virus in Vero cells; assay type: functional; conditions: read-out: ED50 (the source's name); how it was run: as §2
Vero = assay: Maximum tolerated concentration against Vero cells.; assay type: functional, Chlorocebus sabaeus
How it was run: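 Single uninfected confluent Vero monolayer wells were exposed alongside the antiviral wells, final 5 × 10^-6 to 5 × 10^-3 M, for 72 h at 37 °C, 5% CO2. Cytotoxicity was any microscopically visible change in morphology or monolayer density (lysis, rounding, detachment). MTC is the […].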

[3] = system: Lewis lung carcinoma cell line; assay: In vitro inhibitory effect on growth of lewis lung carcinoma cells; assay type: functional; conditions: Mus musculus, read-out: ID50 (the source's name); how it was run: as §3
Human alphaherpesvirus 2 = assay: In vitro antiviral activity against herpes simplex virus type 2 (HSV-2) in Vero cells.; assay type: functional; conditions: Human alphaherpesvirus 2, Vero; read-out: ED50 (the source's name); how it was run: as §2
P388 [4] = assay: In vitro inhibitory effect on growth of P388 leukemia cell; assay type: functional; conditions: Mus musculus, read-out: ID50 (the source's name); how it was run: as §1
L1210 [5] = assay: In vitro inhibitory effect on growth of L1210 leukemia cells.; assay type: functional; conditions: Mus musculus, read-out: ID50 (the source's name); how it was run: as §1
[6] = system: Lewis lung carcinoma cell line; assay: In vitro inhibitory effect on growth of lewis lung carcinoma cells.; assay type: functional; conditions: Mus musculus, read-out: ID50 (the source's name); how it was run: as §3
P388 [7] = assay: In vitro inhibitory effect on growth of P388 leukemia cells.; assay type: functional; conditions: Mus musculus, read-out: ID50 (the source's name); how it was run: as §1
[8] = In vitro inhibitory effect on growth of […] cells.; assay type: functional; conditions: Mus musculus; read-out: ID50 (the source's name); how it was run: as §3

| SMILES | IC50 (P388 [1]) | IC50 (L1210 [2]) | EC50 (Vaccinia virus) | EC50 (Human respirovirus 3) | IC50 (B16) | EC50 (Measles morbillivirus) | MTC (Vero) | IC50 [3] | EC50 (Human alphaherpesvirus 2) | IC50 (P388 [4]) | IC50 (L1210 [5]) | IC50 [6] | IC50 (P388 [7]) | IC50 [8] |
| --- | --- | --- | --- | --- | --- | --- | --- | --- | --- | --- | --- | --- | --- | --- |
| NC(=S)c1[nH]nc([C@@H]2O[C@H](CO)[C@@H](O)[C@H]2O)c1OCc1ccccc1 | > 100 µM | > 100 µM | 2100 µM | > 5000 µM | > 100000 nM | 0.5 mM | >5 mM | > 100000 nM | 2.8 mM |  |  |  |  |  |
| NC(=O)c1[nH]nc([C@@H]2O[C@H](COP(=O)([O-])[O-])[C@@H](O)[C@H]2O)c1OCc1ccccc1.[Na+].[Na+] | 94 µM | 130 µM | > 5000 µM | > 5000 µM |  | > 5 mM | >5 mM |  | > 5 mM |  |  |  |  |  |
| COc1c([C@@H]2O[C@H](CO)[C@@H](O)[C@H]2O)nn(C)c1C(N)=O |  | > 100 µM | 5000 µM | > 5000 µM |  | > 5 mM | 5 mM |  | 3.2 mM | > 100 µM |  |  |  |  |
| CCOP(=O)(O)OC[C@H]1O[C@@H](C2=NNC(C(N)=O)C2=O)[C@H](O)[C@@H]1O (some centres not stated) | 0.0032 µM | 0.0039 µM | 26 µM | 80 µM | 230 nM | 0.097 mM | >5 mM | 0.7 nM | 0.59 mM |  |  |  |  |  |
| NC(=O)C1NN=C([C@@H]2O[C@H](CO)[C@@H](O)[C@H]2O)C1=O (some centres not stated) | 0.0033 µM | 0.0032 µM | 2.8 µM | 3 µM | 63 nM | 0.0096 mM | 1.6 mM | 1.8 nM | 0.02 mM |  |  |  |  |  |
| N=C(N)C1NN=C([C@@H]2O[C@H](CO)[C@@H](O)[C@H]2O)C1=O (some centres not stated) | > 100 µM | 79 µM | > 5000 µM |  | > 100000 nM | 5 mM | >5 mM | 89000 nM | 3.1 mM |  |  |  |  |  |
| CN1N=C([C@@H]2O[C@H](CO)[C@@H](O)[C@H]2O)C(=O)C1C(N)=O (some centres not stated) | 17 µM | 15 µM | 1600 µM | > 5000 µM |  | > 5 mM | >5 mM |  | > 5 mM |  |  |  |  |  |
| COc1c([C@@H]2O[C@H](CO)[C@@H](O)[C@H]2O)n[nH]c1C(N)=O | 40 µM | 29 µM | 2800 µM | > 5000 µM |  | > 5 mM | >5 mM |  | > 5 mM |  |  |  |  |  |
| N/C(=N/O)c1[nH]nc([C@@H]2O[C@H](CO)[C@@H](O)[C@H]2O)c1OCc1ccccc1 | > 100 µM | > 100 µM | > 5000 µM | > 5000 µM |  | > 5 mM | >5 mM |  | > 5 mM |  |  |  |  |  |
| COP(=O)(OC)OC[C@H]1O[C@@H](C2=NNC(C(N)=O)C2=O)[C@H](O)[C@@H]1O (some centres not stated) | 0.012 µM | 0.0058 µM | 280 µM | 1000 µM | 2300 nM | 1.4 mM | >5 mM | 10 nM | > 5 mM |  |  |  |  |  |
| NC(=O)c1[nH]nc([C@@H]2O[C@H](CO)[C@@H](O)[C@H]2O)c1OCc1ccccc1 | 62 µM | 75 µM | > 5000 µM | > 5000 µM |  | 1.3 mM | >5 mM |  | > 5 mM |  |  |  |  |  |
| N#CC1NN=C([C@@H]2O[C@H](CO)[C@@H](O)[C@H]2O)C1=O (some centres not stated) | 45 µM | 13 µM | 5000 µM | > 5000 µM | 72000 nM | 5 mM | >5 mM | 28000 nM | > 5 mM |  |  |  |  |  |
| NC(=O)c1[nH]nc(C2O[C@H](COP(=O)(O)O)[C@H](O)[C@@H]2O)c1O (some centres not stated) | 0.001 µM | 0.0027 µM | 4 µM | 6.3 µM | 240 nM | 0.02 mM | >5 mM | 5 nM | 0.023 mM |  |  |  |  |  |
| NC(=O)c1[nH]nc(C2O[C@@H](COP(=O)(O)OP(=O)(O)OC[C@H]3OC(n4cnc5c(N)ncnc54)[C@H](O)[C@@H]3O)[C@H](O)[C@@H]2O)c1O (some centres not stated) |  |  | 9 µM | 5 µM |  | 0.016 mM | 5 mM |  | 0.01 mM |  | 4 nM | 4.8 nM | 8.8 nM | 600 nM |
| NC(=O)c1[nH]nc(C2OC3COP(=O)(O)O[C@@H]3[C@@H]2O)c1O (some centres not stated) | 4.4 µM | 2.5 µM | 250 µM | 500 µM | 6300 nM | > 5 mM | >5 mM | 1700 nM | 0.13 mM |  |  |  |  |  |
| NC(=O)c1ncn([C@@H]2O[C@H](CO)[C@@H](O)[C@H]2O)n1 [RIBAVIRIN] |  |  | 90 µM | 160 µM |  | 0.099 mM | >5 mM |  | 0.19 mM |  |  |  |  |  |
